# Several values for one entry are separate records, joined by “and”; a condition that tells them apart may be missing. Equal values may be shown once.
# Tested on: HEK-293T
# Test: Multiplex assay against HEK293T;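 as to Population Tubulin-Different-Phenotype (%): share of the cells with healthy nuclei that show this phenotype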
# Type: toxicity, cell-based
# Details: human
# Method in brief: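 Live cells were stained at seeding with Hoechst33342, BioTracker Green Microtubule Cytoskeleton Dye, MitoTracker Red and Annexin V Alexa Fluor 680. Following compound addition, they were imaged on a CQ1 microscope at 37°C and 5% CO2 and gated by CellPathfinder machine learning into Hoechst high-intensity objects or normal cells, with normal cells split into healthy, pyknosed or fragmented nuclei and pyknosed cells into mitotic or apoptotic. Tubulin, mitochondrial-mass and membrane-permeability phenotypes are per cents of healthy-nucleus cells.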
# [1] = 12 h, 10 µM, compound concentration 10 uM, replicate 1
# [2] = 12 h, 10 µM, compound concentration 10 uM, replicate 2
# [3] = 24 h, 10 µM, compound concentration 10 uM, replicate 1
# [4] = 24 h, 10 µM, compound concentration 10 uM, replicate 2
# [5] = 12 h, 1 µM, compound concentration 1 uM, replicate 1
# [6] = 12 h, 1 µM, compound concentration 1 uM, replicate 2
# [7] = 24 h, 1 µM, compound concentration 1 uM, replicate 1
# [8] = 24 h, 1 µM, compound concentration 1 uM, replicate 2
# [9] = 48 h, 1 µM, compound concentration 1 uM, replicate 1
# [10] = 48 h, 1 µM, compound concentration 1 uM, replicate 2
# [11] = 48 h, 10 µM, compound concentration 10 uM, replicate 1
# [12] = 48 h, 10 µM, compound concentration 10 uM, replicate 2
structure (smiles),measurement,setting,value
Cc1cc(NC(=O)c2cccc(S(F)(F)(F)(F)F)c2)cc(-n2ccn3nc(-c4cccnc4)cc23)c1 [BAY-309],Population Fragmented Nuclei (%),[1],16% and 13%
same,Population Healthy Nuclei (%),[1],34% and 63%
same,Population Hoechst High Intensity Objects (%),[1],16% and 9%
same,Population Membrane Permeable-Phenotype (%),[1],25% and 14%
same,Population Mitochondria Different-Phenotype (%),[1],32% and 12%
same,Population Mitotic Cells (%),[1],34% and 83%
same,Population Normal (%),[1],83% and 90%
same,Population Pyknosed Nuclei (%),[1],48% and 23%
same,Population Tubulin-Different-Phenotype (%),[1],86% and 41%
same,Total Cell Count,[1],619 and 653
same,Population Fragmented Nuclei (%),[2],3% and 2%
same,Population Healthy Nuclei (%),[2],87% and 72%
same,Population Hoechst High Intensity Objects (%),[2],2% and 4%
same,Population Membrane Permeable-Phenotype (%),[2],16% and 17%
same,Population Mitotic Cells (%),[2],92% and 54%
same,Population Normal (%),[2],97% and 95%
same,Population Tubulin-Different-Phenotype (%),[2],59% and 98%
same,Total Cell Count,[2],1524 and 975
same,Population Fragmented Nuclei (%),[3],19% and 9%
same,Population Healthy Nuclei (%),[3],29% and 77%
same,Population Hoechst High Intensity Objects (%),[3],16% and 7%
same,Population Membrane Permeable-Phenotype (%),[3],10% and 21%
same,Population Normal (%),[3],83% and 92%
same,Population Tubulin-Different-Phenotype (%),[3],85% and 66%
same,Total Cell Count,[3],590 and 755
same,Population Healthy Nuclei (%),[4],79% and 66%
same,Population Hoechst High Intensity Objects (%),[4],3% and 6%
same,Population Mitotic Cells (%),[4],94% and 45%
same,Population Normal (%),[4],96% and 93%
same,Population Tubulin-Different-Phenotype (%),[4],67% and 98%
same,Total Cell Count,[4],2348 and 996
CCc1nn(CCCN2CCN(c3cccc(Cl)c3)CC2)c(=O)n1CCOc1ccccc1.Cl [NEFAZODONE HYDROCHLORIDE],Population Apoptotic (%),[5],47%
same,Population Fragmented Nuclei (%),[5],7%
same,Population Healthy Nuclei (%),[5],45%
same,Population Hoechst High Intensity Objects (%),[5],10%
same,Population Membrane Permeable-Phenotype (%),[5],7%
same,Population Mitochondria Different-Phenotype (%),[5],88%
same,Population Mitotic Cells (%),[5],52%
same,Population Normal (%),[5],89%
same,Population Pyknosed Nuclei (%),[5],46%
same,Population Tubulin-Different-Phenotype (%),[5],72%
same,Population Apoptotic (%),[6],9%
same,Population Fragmented Nuclei (%),[6],5%
same,Population Healthy Nuclei (%),[6],34%
same,Population Hoechst High Intensity Objects (%),[6],3%
same,Population Membrane Permeable-Phenotype (%),[6],9%
same,Population Mitochondria Different-Phenotype (%),[6],54%
same,Population Mitotic Cells (%),[6],90%
same,Population Normal (%),[6],96%
same,Population Pyknosed Nuclei (%),[6],59%
same,Population Tubulin-Different-Phenotype (%),[6],49%
same,Population Apoptotic (%),[1],90%
same,Population Fragmented Nuclei (%),[1],29%
same,Population Hoechst High Intensity Objects (%),[1],21%
same,Population Mitochondria Different-Phenotype (%),[1],81%
same,Population Mitotic Cells (%),[1],9%
same,Population Normal (%),[1],78%
same,Population Pyknosed Nuclei (%),[1],53%
same,Population Tubulin-Different-Phenotype (%),[1],81%
same,Population Apoptotic (%),[2],83%
same,Population Fragmented Nuclei (%),[2],3%
same,Population Healthy Nuclei (%),[2],17%
same,Population Hoechst High Intensity Objects (%),[2],13%
same,Population Membrane Permeable-Phenotype (%),[2],0%
same,Population Mitochondria Different-Phenotype (%),[2],100%
same,Population Mitotic Cells (%),[2],16%
same,Population Normal (%),[2],86%
same,Population Pyknosed Nuclei (%),[2],78%
same,Population Tubulin-Different-Phenotype (%),[2],100%
same,Population Apoptotic (%),[7],50%
same,Population Fragmented Nuclei (%),[7],8%
same,Population Healthy Nuclei (%),[7],57%
same,Population Hoechst High Intensity Objects (%),[7],6%
same,Population Membrane Permeable-Phenotype (%),[7],3%
same,Population Mitochondria Different-Phenotype (%),[7],89%
same,Population Mitotic Cells (%),[7],50%
same,Population Normal (%),[7],93%
same,Population Pyknosed Nuclei (%),[7],34%
same,Population Tubulin-Different-Phenotype (%),[7],67%
same,Population Apoptotic (%),[8],23%
same,Population Fragmented Nuclei (%),[8],4%
same,Population Healthy Nuclei (%),[8],47%
same,Population Hoechst High Intensity Objects (%),[8],4%
same,Population Membrane Permeable-Phenotype (%),[8],8%
same,Population Mitochondria Different-Phenotype (%),[8],52%
same,Population Mitotic Cells (%),[8],76%
same,Population Normal (%),[8],95%
same,Population Pyknosed Nuclei (%),[8],47%
same,Population Tubulin-Different-Phenotype (%),[8],64%
same,Population Apoptotic (%),[3],90%
same,Population Fragmented Nuclei (%),[3],25%
same,Population Healthy Nuclei (%),[3],21%
same,Population Hoechst High Intensity Objects (%),[3],24%
same,Population Mitotic Cells (%),[3],9%
same,Population Normal (%),[3],75%
same,Population Pyknosed Nuclei (%),[3],52%
same,Population Apoptotic (%),[4],97%
same,Population Fragmented Nuclei (%),[4],6%
same,Population Healthy Nuclei (%),[4],19%
same,Population Hoechst High Intensity Objects (%),[4],10%
same,Population Membrane Permeable-Phenotype (%),[4],0%
same,Population Mitochondria Different-Phenotype (%),[4],100%
same,Population Mitotic Cells (%),[4],2%
same,Population Normal (%),[4],89%
same,Population Pyknosed Nuclei (%),[4],73%
same,Population Tubulin-Different-Phenotype (%),[4],100%
same,Population Apoptotic (%),[9],31%
same,Population Fragmented Nuclei (%),[9],7%
same,Population Healthy Nuclei (%),[9],77%
same,Population Hoechst High Intensity Objects (%),[9],5%
same,Population Membrane Permeable-Phenotype (%),[9],2%
same,Population Mitochondria Different-Phenotype (%),[9],49%
same,Population Mitotic Cells (%),[9],68%
same,Population Normal (%),[9],94%
same,Population Pyknosed Nuclei (%),[9],14%
same,Population Tubulin-Different-Phenotype (%),[9],44%
same,Population Apoptotic (%),[10],17%
same,Population Fragmented Nuclei (%),[10],4%
same,Population Healthy Nuclei (%),[10],72%
same,Population Hoechst High Intensity Objects (%),[10],1%
same,Population Membrane Permeable-Phenotype (%),[10],6%
same,Population Mitochondria Different-Phenotype (%),[10],27%
same,Population Mitotic Cells (%),[10],82%
same,Population Normal (%),[10],98%
same,Population Pyknosed Nuclei (%),[10],22%
same,Population Tubulin-Different-Phenotype (%),[10],49%
same,Population Apoptotic (%),[11],90%
same,Population Fragmented Nuclei (%),[11],21%
same,Population Healthy Nuclei (%),[11],33%
same,Population Hoechst High Intensity Objects (%),[11],15%
same,Population Membrane Permeable-Phenotype (%),[11],1%
same,Population Mitochondria Different-Phenotype (%),[11],98%
same,Population Mitotic Cells (%),[11],9%
same,Population Normal (%),[11],84%
same,Population Pyknosed Nuclei (%),[11],44%
same,Population Tubulin-Different-Phenotype (%),[11],94%
same,Population Apoptotic (%),[12],95%
same,Population Fragmented Nuclei (%),[12],6%
same,Population Healthy Nuclei (%),[12],27%
same,Population Hoechst High Intensity Objects (%),[12],12%
same,Population Membrane Permeable-Phenotype (%),[12],0%
same,Population Mitochondria Different-Phenotype (%),[12],100%
same,Population Mitotic Cells (%),[12],4%
same,Population Normal (%),[12],87%
same,Population Pyknosed Nuclei (%),[12],65%
same,Population Tubulin-Different-Phenotype (%),[12],100%

# Source: ChEMBL document CHEMBL4689842, “EUbOPEN Chemogenomics Library wave 1” (2021)
